Results pooled from the literature.
Each line is one published result; the experiments were not run side by side.
Target: Ephrin type-A receptor 2 (EPHA2, Homo sapiens, UniProt P29317)
One construct used (P29317 613-875, limits assumed): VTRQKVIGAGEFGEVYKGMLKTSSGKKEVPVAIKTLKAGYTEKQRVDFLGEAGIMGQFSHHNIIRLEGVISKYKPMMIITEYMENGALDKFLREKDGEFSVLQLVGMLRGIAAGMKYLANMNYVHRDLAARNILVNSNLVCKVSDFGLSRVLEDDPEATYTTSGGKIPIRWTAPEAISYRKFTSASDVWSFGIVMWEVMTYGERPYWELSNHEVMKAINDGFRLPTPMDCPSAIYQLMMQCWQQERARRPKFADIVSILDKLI

Structure (SMILES) | effect on | action | method | concentration | measurement | result
Nc1nc(Nc2ccccc2)sc1C(=O)c1c(F)cccc1F | enzyme activity | inhibitor |  | 10 µM | remaining activity | 71%
C#Cc1cccc(Nc2ncnc3cc(OCCOC)c(OCCOC)cc23)c1 | cell-free assay |  |  | 0.5 µM | remaining signal | 91.3%
N#CC1(c2ccccn2)CCN(Cc2cc(C(=O)N3CCCC3)c(=O)n3ccccc23)CC1 | cell-free assay |  | competition with immobilised ligand | 1 µM | remaining binding | 86%
O=C(Nc1cnn(-c2csc(C(=O)NC3COC3)c2)c1)Nc1ccccc1Cl | enzyme activity | inhibitor |  | 5 µM | remaining activity | 101%
Cc1cc(-n2nc(Cc3cc(F)cc(C(F)(F)F)c3)nc2C)ccc1C(N)=O | cell-free assay |  | competition with immobilised ligand | 1 µM | remaining binding | 100%
COc1cc(Nc2cnc(C#N)c(O[C@H](C)CN(C)C)n2)ncc1-c1cnn(C)c1 | enzyme activity | inhibitor | radiometric | 1 µM | remaining activity | 59%
CS(=O)(=O)N1CCCC(NC(=O)[C@H](CCC2CCCCC2)NC(=O)c2ccc(CNc3ncnc4c3nnn4-c3ccccc3)cc2)C1 (stereo partly shown) | cell-free assay |  | competition with immobilised ligand | 0.1 µM | remaining binding | 100%
CC(C)(C)c1nc2c(s1)c1nc(N)ncc1c1ccc(NS(=O)(=O)c3c(F)cccc3F)c(F)c12 | enzyme activity | inhibitor | radiometric | 1 µM | remaining activity | 109%
CCc1ccccc1C(=O)Nc1n[nH]c2c(C)c(F)c(C3C(C#N)=C(C)N(C)C(C)=C3C#N)cc12 | cell-free assay |  | competition with immobilised ligand | 1 µM | remaining binding | 61%
CC(C)(C)C(=O)c1sc(NC2CCCCC2)nc1N | enzyme activity | inhibitor |  | 10 µM | remaining activity | 106%
C[C@@H]1CN(c2cc(-c3nn(C)c4ccc(OC5(C)CC5)cc34)ncn2)C[C@H](C)O1 | cell-free assay |  | competition with immobilised ligand | 1 µM | remaining binding | 100%
Cc1cnc(NC2CCOCC2)nc1-n1cnc(C(=O)NC(CN)c2cc(F)cc(Cl)c2)c1 (stereo not shown) | enzyme activity | inhibitor | radiometric | 1 µM | remaining activity | 101%
CSc1nc(C)c(-c2ccnc(Nc3ccc(N4CCOCC4)cc3)c2)[nH]1 | cell-free assay | inhibitor |  | 10 µM | inhibition | 17.1%
COc1ccc(COc2ccc(Cc3cnc(N)nc3N)cc2OC)cc1 | cell-free assay |  |  | 0.5 µM | remaining signal | 107%
CS(=O)(=O)Nc1cccc(-c2csc(NC(=O)CSc3nc4nccnc4c(=O)n3CCc3ccccc3)n2)c1 | enzyme activity | inhibitor |  | 10 µM | inhibition | 9%
COc1cc2ncnc(Nc3ccc(Oc4ccccc4)c(C)c3C)c2cc1OC | enzyme activity | inhibitor |  | 1 µM | inhibition | 2%

Structure (SMILES) | effect on | action | method | concentration | measurement | result
O=C(NC[C@@H]1[C@H]2CN(C(=O)OCc3cc(C(F)(F)F)cc(C(F)(F)F)c3)C[C@@H]12)c1ccc2[nH]nnc2c1 | cell-free assay |  | competition with immobilised ligand | 1 µM | remaining binding | 79%
CNC(=O)c1cc2c(Oc3ccc(NC(=O)C4(C(=O)Nc5ccc(F)cc5)CC4)cc3)ccnc2cc1OC | enzyme activity | inhibitor | radiometric | 1 µM | inhibition | 96%
CCCS(=O)(=O)Nc1ccc(F)c(C(=O)c2c[nH]c3ncc(-c4ccc(Cl)cc4)cc23)c1F | enzyme activity | inhibitor |  | 1 µM | inhibition | < 10%
Cc1ccc(NC(=O)c2ccc(C)c(C(F)(F)F)c2)cc1C#Cc1nn(C2CCC(O)CC2)c2ncnc(N)c12 (stereo not shown) | cell-free assay |  |  | 10 µM | remaining signal | -3%
Cc1ccc(Nc2nccc(N(C)c3ccc4c(C)n(C)nc4c3)n2)cc1S(N)(=O)=O | enzyme activity | inhibitor |  | 10 µM | inhibition | 43%
O=C(Nc1ccc(Oc2ccc(F)cc2)cc1)N1CCc2ncccc2[C@H]1c1ccc(F)cc1 | cell-free assay |  | competition with immobilised ligand | 1 µM | remaining binding | 100%
Cc1cc(NC(=O)c2cccc3cc(-c4cccc5[nH]nc(N)c45)ccc23)ccc1F | enzyme activity | inhibitor |  | 0.1 µM | activity vs control | 103%
O=C1Nc2ccc(Cl)cc2C1=Cc1cc(Cl)c(O)c(Cl)c1 | cell-free assay |  |  | 0.5 µM | remaining signal | 95%
Cn1c(=O)n(-c2ccc(C(C)(C)C#N)cc2)c2c3cc(-c4cnc5ccccc5c4)ccc3ncc21 | enzyme activity | inhibitor |  | 10 µM | remaining activity | 110%
COc1cc2nccc(Oc3ccc(NC(=O)Nc4ccc(F)cc4F)c(F)c3)c2cc1OC | thermal stability |  | DSF | 10 µM | ΔTm | 5 to 10 °C
CNC(=O)c1cc(Oc2ccc(NC(=O)Nc3ccc(Cl)c(C(F)(F)F)c3)cc2)ccn1 | enzyme activity | inhibitor |  | 10 µM | inhibition | 96%
CC1=C(C#N)[C@@H](c2ccc3[nH]nc(C)c3c2)C(C#N)=C(c2ccc(Cl)cc2)N1 | cell-free assay |  | competition with immobilised ligand | 1 µM | remaining binding | 100%
Cc1ccc(C(=O)NCc2ccsc2)cc1C#Cc1cn(C(C)C)c2ncnc(N)c12 | enzyme activity | inhibitor |  | 1 µM | activity vs control | 2%
CCN(CC)CCNC(=O)c1c(C)[nH]c(/C=C2\C(=O)Nc3ccc(F)cc32)c1C | enzyme activity | inhibitor |  | 0.3 µM | inhibition | -12%
COc1cc(Cl)c(C(=O)N[C@@H](CN[C@H]2CC[C@@H](N)CC2)Cc2ccc(C#N)cc2)cc1-c1ccc(CN[C@H](C)c2ccc(C)cc2)o1 | enzyme activity | inhibitor |  | 1 µM | remaining activity | 93%
